For orientation: GI50 means the concentration giving 50% growth inhibition. One may read the IC50 as the concentration that gives 50% inhibition. For orientation: inhibition means the change of the read-out against control, counted positive when it falls. In general, LC50 refers to the concentration lethal to half of the exposed cells or organisms. The low end stands for greater toxicity, the high end for lower toxicity.

The test system of series [1] is MDA-MB-231. Briefly: Cytotoxicity against human MDA-MB-231 cells assessed as growth inhibition after 5 days by MTT assay. It counts as functional. To be noted: MDA-MB-231, 120 h. The method in brief: (§1)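 They were seeded at 5000 cells per well onto compound or DMSO (0.2% final). Plates were kept 5 days at 37 °C in 5% CO2 with no medium change, then read by MTT.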
In general terms: Tetrazolium dyes change colour on reduction, which living cells bring about.

In series [2] the target is T1, Dual specificity protein kinase CLK1 (Homo sapiens, UniProt P49759). Kind of series: Inhibition of recombinant human GST-tagged Clk1 expressed in Escherichia coli using RS repeat substrate peptide after 15 mins in presence of [gamma-32]-ATP.
Target sequence in this assay (P49759 whole entry): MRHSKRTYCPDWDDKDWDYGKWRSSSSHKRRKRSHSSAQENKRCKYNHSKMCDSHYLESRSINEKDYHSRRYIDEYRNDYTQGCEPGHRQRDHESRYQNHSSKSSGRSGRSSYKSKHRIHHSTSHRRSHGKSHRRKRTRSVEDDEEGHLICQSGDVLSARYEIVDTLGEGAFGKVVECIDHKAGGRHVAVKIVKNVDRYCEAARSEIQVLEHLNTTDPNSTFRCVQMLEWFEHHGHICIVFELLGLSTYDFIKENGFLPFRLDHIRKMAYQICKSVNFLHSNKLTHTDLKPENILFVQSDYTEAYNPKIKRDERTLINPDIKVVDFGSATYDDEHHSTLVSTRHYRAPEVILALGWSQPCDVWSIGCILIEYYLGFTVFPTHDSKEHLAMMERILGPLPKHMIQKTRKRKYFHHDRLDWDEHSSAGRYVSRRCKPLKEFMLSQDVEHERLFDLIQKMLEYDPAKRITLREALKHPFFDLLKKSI
The target in series [3] is T1, Dual specificity protein kinase CLK1. Kind of series: Inhibition of recombinant human GST-tagged Clk1 expressed in Escherichia coli at 100 nM using RS repeat substrate peptide after 15 mins in presence of [gamma-32]-ATP.
Target sequence in this assay (P49759 whole entry, looked up): as the sequence (P49759 whole entry) above
The test system of series [4] is T47D. Briefly: Cytotoxicity against human T47D cells assessed as growth inhibition after 5 days by MTT assay. It counts as functional. As to conditions: 120 h. The gist of the method:
as §1

In series [5] the test system is T-24. Kind of series: Cytotoxicity against human T24 cells assessed as growth inhibition after 5 days by MTT assay. It counts as functional. To be noted: T-24, 120 h. The method in brief:
as §1

The nature of series [6]: Cytotoxicity against HEK293 cells assessed as growth inhibition. It counts as cell-based. To be noted: human. The gist of the method:
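Cytotoxicity was tested in proliferating HEK293 cells with GI50 as the read-out. Data are the mean of at least two independent experiments.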

The target of series [7] is SRSF protein kinase 1 (Homo sapiens) (UniProt Q96SB4). Briefly: Inhibition of SRPK1 (unknown origin) at 1 uM. The method in brief: (§2)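 Tested in a commercial kinase profiling panel at an ATP concentration of 100 μM. Data are the mean of duplicates that differed by less than 7%.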
Series [8] concerns the target Dual specificity tyrosine-phosphorylation-regulated kinase 1B (Homo sapiens, UniProt Q9Y463). Kind of series: Inhibition of full length recombinant GST-tagged human DYRK1B expressed in baculovirus using KKISGRLSPIMTEQ-NH2 as substrate at 1 uM after 15 mins.
Series [9] has as its system HepG2. Briefly: Cytotoxicity against human HepG2 cells assessed as growth inhibition after 5 days by MTT assay. It counts as functional. As to conditions: HepG2, 120 h. The gist of the method:
as §1

Series [10] concerns the target T1, Dual specificity protein kinase CLK1. Kind of series: Inhibition of recombinant human GST-tagged Clk1 expressed in Escherichia coli at 1 uM using RS repeat substrate peptide after 15 mins in presence of [gamma-32]-ATP.
Target sequence in this assay (P49759 whole entry, looked up): as the sequence (P49759 whole entry) above
Series [11] addresses Dual specificity protein kinase CLK4 (Mus musculus) (UniProt O35493). Briefly: Inhibition of recombinant GST-tagged mouse CLK4 using GRSRSRSRSRSR as substrate at 1 uM after 30 mins in presence of [gamma-32P]-ATP by scintillation counting method.
The test system of series [12] is THP-1. Kind of series: Cytotoxicity against human THP1 cells assessed as growth inhibition after 5 days by MTT assay. To be noted: THP-1, 120 h. It counts as functional. The method in brief: as §1
In series [13] the target is Dual specificity tyrosine-phosphorylation-regulated kinase 4 (Homo sapiens) (UniProt Q9NR20). Kind of series: Inhibition of DYRK4 (unknown origin) using KKISGRLSPIMTEQ-NH2 as substrate at 1 uM after 15 mins in presence of [gamma-32P]-ATP.
In series [14] the target is Dual specificity protein kinase CLK3 (Mus musculus) (UniProt O35492). Briefly: Inhibition of recombinant GST-tagged mouse CLK3 using GRSRSRSRSRSR as substrate at 1 uM after 30 mins in presence of [gamma-32P]-ATP by scintillation counting method.
Series [15] concerns the target Serine/threonine-protein kinase haspin (Homo sapiens) (UniProt Q8TF76). Briefly: Inhibition of MBP-Haspin (unknown origin) at 1 uM after 10 mins by TR-FRET assay. The gist of the method: as §2
(In TR-FRET formats the signal depends on donor and acceptor labels being close together.)

The target in series [16] is SRSF protein kinase 2 (Homo sapiens) (UniProt P78362). Kind of series: Inhibition of SRPK2 (unknown origin) at 1 uM. The gist of the method: as §2
Series [17] has as its target Serine/threonine-protein kinase 17A (Homo sapiens) (UniProt Q9UEE5). Kind of series: Inhibition of STK17A (unknown origin) at 1 uM after 15 mins. The method in brief: as §2
Series [18] addresses Dual specificity protein kinase CLK2 (Mus musculus) (UniProt O35491). Kind of series: Inhibition of recombinant GST-tagged mouse CLK2 using GRSRSRSRSRSR as substrate at 1 uM after 30 mins in presence of [gamma-32P]-ATP by scintillation counting method.
Series [19] has as its target T2, Dual specificity tyrosine-phosphorylation-regulated kinase 1A (Homo sapiens, UniProt Q13627). Kind of series: Inhibition of N-terminal His6-tagged recombinant human Dyrk1A expressed in Escherichia coli BL21 (DE3) using KKISGRLSPIMTEQ-NH2 as substrate after 15 mins in presence of [gamma-32]-ATP.
Series [20] has as its target T2, Dual specificity tyrosine-phosphorylation-regulated kinase 1A. Kind of series: Inhibition of N-terminal His6-tagged recombinant human Dyrk1A expressed in Escherichia coli BL21 (DE3) using KKISGRLSPIMTEQ-NH2 as substrate at 1 uM after 15 mins in presence of [gamma-32]-ATP. As to conditions: 0.25 h.
Series [21] deals with Myosin light chain kinase 2, skeletal/cardiac muscle (Homo sapiens) (UniProt Q9H1R3). Briefly: Inhibition of MLCK2 (unknown origin) at 1 uM after 15 mins. The method in brief: as §2
Series [22] deals with Dual specificity tyrosine-phosphorylation-regulated kinase 3 (Homo sapiens) (UniProt O43781). Kind of series: Inhibition of DYRK3 (unknown origin) using KKISGRLSPIMTEQ-NH2 as substrate at 1 uM after 15 mins in presence of [gamma-32P]-ATP.
In series [23] the test system is PBL. Briefly: Cytotoxicity against human PBL after 2 days by MTT assay. It counts as cell-based. As to conditions: 48 h. The method in brief:
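Cells plated at 30 000 per well with test compounds or DMSO control for 2 days, then MTT read-out. LC50 reported as the mean of at least two independent experiments.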

Active and inactive are the calls of the source. The calls are words filed in the database; no cut-off is given here.

Dual specificity tyrosine-phosphorylation-regulated kinase 1B, sequence (Q9Y463 whole entry, looked up): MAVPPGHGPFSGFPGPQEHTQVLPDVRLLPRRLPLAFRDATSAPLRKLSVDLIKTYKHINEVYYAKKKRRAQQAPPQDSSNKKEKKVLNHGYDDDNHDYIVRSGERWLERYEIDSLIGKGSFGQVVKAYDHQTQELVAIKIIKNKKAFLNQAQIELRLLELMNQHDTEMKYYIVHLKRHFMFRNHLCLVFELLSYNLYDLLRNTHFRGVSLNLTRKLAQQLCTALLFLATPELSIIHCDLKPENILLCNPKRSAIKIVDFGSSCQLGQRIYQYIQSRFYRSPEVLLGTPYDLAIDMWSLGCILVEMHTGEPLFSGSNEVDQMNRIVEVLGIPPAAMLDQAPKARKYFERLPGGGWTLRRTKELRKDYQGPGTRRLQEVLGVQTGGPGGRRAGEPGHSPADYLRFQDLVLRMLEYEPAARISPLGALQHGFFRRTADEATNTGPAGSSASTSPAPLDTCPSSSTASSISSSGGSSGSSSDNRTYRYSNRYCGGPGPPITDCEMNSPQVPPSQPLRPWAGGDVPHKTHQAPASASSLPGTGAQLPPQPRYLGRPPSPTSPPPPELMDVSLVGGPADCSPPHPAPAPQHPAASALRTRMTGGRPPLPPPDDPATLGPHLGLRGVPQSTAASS
Myosin light chain kinase 2, skeletal/cardiac muscle (Homo sapiens), sequence (Q9H1R3 whole entry): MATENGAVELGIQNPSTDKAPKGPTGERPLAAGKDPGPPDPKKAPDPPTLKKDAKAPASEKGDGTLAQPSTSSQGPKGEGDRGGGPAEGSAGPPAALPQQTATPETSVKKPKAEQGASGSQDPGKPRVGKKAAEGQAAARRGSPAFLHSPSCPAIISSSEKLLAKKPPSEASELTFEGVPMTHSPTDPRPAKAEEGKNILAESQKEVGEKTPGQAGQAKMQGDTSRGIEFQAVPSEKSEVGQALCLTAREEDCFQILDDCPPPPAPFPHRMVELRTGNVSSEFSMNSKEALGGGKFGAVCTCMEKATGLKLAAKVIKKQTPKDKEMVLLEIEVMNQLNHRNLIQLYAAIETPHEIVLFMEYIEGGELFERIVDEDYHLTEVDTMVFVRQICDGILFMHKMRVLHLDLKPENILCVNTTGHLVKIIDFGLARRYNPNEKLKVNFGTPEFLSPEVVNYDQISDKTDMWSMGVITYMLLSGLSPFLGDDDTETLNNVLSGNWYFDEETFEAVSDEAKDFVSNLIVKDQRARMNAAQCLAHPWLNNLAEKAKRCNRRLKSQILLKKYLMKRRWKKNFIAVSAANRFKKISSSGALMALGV
Dual specificity protein kinase CLK2 (Mus musculus), sequence (O35491 whole entry, looked up): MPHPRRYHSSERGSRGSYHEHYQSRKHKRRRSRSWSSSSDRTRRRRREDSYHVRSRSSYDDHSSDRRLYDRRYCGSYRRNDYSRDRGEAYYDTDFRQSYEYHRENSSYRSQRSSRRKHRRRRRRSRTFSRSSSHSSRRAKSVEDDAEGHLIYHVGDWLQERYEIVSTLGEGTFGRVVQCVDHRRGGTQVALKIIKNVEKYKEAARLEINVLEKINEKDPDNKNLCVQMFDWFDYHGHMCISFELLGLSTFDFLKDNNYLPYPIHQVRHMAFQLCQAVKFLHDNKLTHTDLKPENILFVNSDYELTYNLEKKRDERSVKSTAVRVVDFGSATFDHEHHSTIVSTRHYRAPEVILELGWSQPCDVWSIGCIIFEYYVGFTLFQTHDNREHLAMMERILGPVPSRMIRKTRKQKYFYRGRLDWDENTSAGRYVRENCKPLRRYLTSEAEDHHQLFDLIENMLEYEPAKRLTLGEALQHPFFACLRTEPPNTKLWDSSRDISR
Serine/threonine-protein kinase haspin (Homo sapiens), sequence (Q8TF76 whole entry): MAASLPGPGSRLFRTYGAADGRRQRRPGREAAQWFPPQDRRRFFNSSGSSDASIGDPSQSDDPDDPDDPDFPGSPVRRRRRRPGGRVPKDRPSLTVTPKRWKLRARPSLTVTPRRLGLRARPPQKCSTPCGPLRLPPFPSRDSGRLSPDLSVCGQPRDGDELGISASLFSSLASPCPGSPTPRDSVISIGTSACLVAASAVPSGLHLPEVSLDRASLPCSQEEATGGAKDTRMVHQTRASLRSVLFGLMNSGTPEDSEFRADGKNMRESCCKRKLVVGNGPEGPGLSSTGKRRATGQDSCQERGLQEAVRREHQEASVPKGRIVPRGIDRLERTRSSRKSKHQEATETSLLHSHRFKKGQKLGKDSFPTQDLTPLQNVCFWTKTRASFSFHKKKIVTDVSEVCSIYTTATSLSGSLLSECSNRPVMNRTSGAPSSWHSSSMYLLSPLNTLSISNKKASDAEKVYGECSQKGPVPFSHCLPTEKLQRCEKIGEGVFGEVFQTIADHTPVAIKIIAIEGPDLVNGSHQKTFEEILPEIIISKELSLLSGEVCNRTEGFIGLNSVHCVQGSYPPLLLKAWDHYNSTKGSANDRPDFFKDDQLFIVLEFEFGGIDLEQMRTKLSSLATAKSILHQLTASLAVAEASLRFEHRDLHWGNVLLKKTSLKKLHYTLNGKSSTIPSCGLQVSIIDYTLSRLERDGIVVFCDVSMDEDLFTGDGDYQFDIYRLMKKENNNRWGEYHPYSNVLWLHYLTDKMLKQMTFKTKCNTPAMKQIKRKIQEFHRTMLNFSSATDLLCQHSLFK
Serine/threonine-protein kinase 17A (Homo sapiens), sequence (Q9UEE5 whole entry): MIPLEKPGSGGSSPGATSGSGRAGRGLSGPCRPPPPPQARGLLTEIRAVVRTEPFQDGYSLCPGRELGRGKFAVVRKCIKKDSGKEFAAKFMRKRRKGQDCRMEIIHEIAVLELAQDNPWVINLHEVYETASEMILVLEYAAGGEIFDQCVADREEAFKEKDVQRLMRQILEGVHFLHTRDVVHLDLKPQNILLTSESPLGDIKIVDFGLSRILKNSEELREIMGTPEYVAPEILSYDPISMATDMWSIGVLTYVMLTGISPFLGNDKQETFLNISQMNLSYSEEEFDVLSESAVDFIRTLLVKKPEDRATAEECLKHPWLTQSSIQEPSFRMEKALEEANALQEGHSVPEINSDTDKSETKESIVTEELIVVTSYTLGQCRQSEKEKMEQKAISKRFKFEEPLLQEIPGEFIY
Dual specificity protein kinase CLK3 (Mus musculus), sequence (O35492 whole entry): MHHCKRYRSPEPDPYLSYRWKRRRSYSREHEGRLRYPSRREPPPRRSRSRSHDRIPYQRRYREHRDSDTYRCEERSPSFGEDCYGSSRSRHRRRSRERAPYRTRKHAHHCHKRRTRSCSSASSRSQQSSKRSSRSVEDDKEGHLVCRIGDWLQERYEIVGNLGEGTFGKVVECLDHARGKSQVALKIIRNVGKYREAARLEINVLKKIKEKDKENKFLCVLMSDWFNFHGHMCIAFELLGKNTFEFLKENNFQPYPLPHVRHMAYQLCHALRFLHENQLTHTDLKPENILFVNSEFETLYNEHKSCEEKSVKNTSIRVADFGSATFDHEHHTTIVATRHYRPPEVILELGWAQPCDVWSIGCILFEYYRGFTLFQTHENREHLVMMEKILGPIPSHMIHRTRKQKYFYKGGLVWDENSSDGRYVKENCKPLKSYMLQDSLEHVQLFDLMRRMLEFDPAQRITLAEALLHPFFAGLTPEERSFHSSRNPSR
SRSF protein kinase 1 (Homo sapiens), sequence (Q96SB4 whole entry): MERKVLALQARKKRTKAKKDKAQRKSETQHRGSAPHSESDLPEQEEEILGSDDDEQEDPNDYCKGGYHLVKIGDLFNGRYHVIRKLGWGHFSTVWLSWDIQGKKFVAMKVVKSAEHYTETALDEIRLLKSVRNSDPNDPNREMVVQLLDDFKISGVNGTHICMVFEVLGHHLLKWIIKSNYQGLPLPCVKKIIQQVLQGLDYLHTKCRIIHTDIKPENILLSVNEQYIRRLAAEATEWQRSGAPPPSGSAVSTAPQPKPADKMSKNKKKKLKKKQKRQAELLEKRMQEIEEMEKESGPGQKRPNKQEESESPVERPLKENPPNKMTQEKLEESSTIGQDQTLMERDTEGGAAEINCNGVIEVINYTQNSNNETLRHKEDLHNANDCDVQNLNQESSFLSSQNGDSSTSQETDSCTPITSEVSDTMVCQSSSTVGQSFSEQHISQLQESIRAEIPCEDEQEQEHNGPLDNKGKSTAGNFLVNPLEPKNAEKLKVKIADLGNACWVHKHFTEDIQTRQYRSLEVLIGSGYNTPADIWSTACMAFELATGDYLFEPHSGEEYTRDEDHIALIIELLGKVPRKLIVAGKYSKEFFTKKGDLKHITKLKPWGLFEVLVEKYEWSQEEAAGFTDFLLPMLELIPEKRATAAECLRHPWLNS

Consider `COc1ccc2sc(C(=O)N(C)Cc3cccnc3)cc2c1`, for which the figures for the GI50 in [1], in series [4] and in series [5] were 25.7 µM, 25.4 µM and 12.5 µM, respectively. The IC50 in [2] came out at 0.0816 µM. Further, the inhibition in series [3] came out at 51%. In the case of `COc1ccc2sc(C(=O)N3CCN(C)CC3)cc2c1`, the inhibition in series [3] stood at 0%. As to `COc1ccc2sc(C(=O)NCC(=O)O)cc2c1`, the inhibition in series [3] was determined as 0.5%. Same read-out and setting: then `COc1ccc2sc(C(=O)NCc3ccccc3F)cc2c1`, with 23.2%; and `COc1ccc2sc(C(=O)NCc3ccc(F)cc3)cc2c1`, with 23.5%. For the compound `COC(=O)CNC(=O)c1cc2cc(OC)ccc2s1`, the inhibition in series [3] was found to be 0%. The same measure, in the same setting: then `COc1ccc2sc(C(=O)NCC(F)(F)F)cc2c1`, with 39.8%.

For `COc1cccc(CN(C)C(=O)c2cc3cc(OC)ccc3s2)c1`, the inhibition in [3] was found to be 31.6%. As for `COc1ccc2sc(C(=O)N(C)Cc3ccccc3)cc2c1`, the GI50 in [6] was more than 30 µM; in series [1], 24.2 µM; in series [9], 3.7 µM; in series [12], more than 30 µM; in series [4], 28.8 µM; in series [5], 2.7 µM. The inhibition came out at 4% in series [7]; 58% in series [8]; 81% in series [10]; 101% in series [11]; 70.6% in series [3]; 44% in series [14]. Besides, the inhibition in [15] is 12%; in series [16] it was 10%; in series [17], 23%; in [18], 73%. In addition, the IC50 in series [2] was found to be 0.045 µM; in series [19], 0.52 µM. Besides, the inhibition entry in [13], in series [21] and in series [22] was “inactive” in each case. For the same compound, the inhibition at 1 µM in series [20] amounted to 54%. The compound also gave an LC50 in [23] of more than 30 µM. For the compound `COc1ccc2sc(C(=O)NCc3cccnc3)cc2c1`, the inhibition in series [3] came out at 28.9%.

As for `COc1cccc(CNC(=O)c2cc3cc(OC)ccc3s2)c1`, the inhibition in series [3] was determined as 13.4%.

Take `COc1ccc2sc(C(=O)N[C@H](C(=O)O)C(C)C)cc2c1`: in series [3], the inhibition is 0%.

For `COc1ccc2sc(C(=O)NCc3ccccn3)cc2c1`, the inhibition in series [3] is 0%. As to `COc1ccc2sc(C(=O)N[C@H](C)C(C)(C)C)cc2c1`, the inhibition in series [3] stood at 6%. Regarding `COc1ccc2sc(C(=O)N3CCOCC3)cc2c1`, in [3], the inhibition amounted to 0%. As for `COc1ccc2sc(C(=O)NC3CC3)cc2c1`, the inhibition in series [3] turned out to be 25%. Same read-out and setting: then `COc1ccc2sc(C(=O)NCCn3ccnc3)cc2c1`, with 0%; and `COc1ccc2sc(C(=O)Nc3nccs3)cc2c1`, with 28.2%. For `COc1ccc2sc(C(=O)NCCc3ccccc3)cc2c1`, the IC50 in series [2] is 0.107 µM. Moreover, the inhibition in series [3] is 50.7%. As for `COc1ccc2sc(C(=O)NCc3ccco3)cc2c1`, the inhibition in [3] turned out to be 33.4%. On the same count and under the same terms, then `COc1ccc2sc(C(=O)NCc3ncc[nH]3)cc2c1`, with 0%. For the compound `COc1ccc2sc(C(=O)NCCN)cc2c1`, the inhibition in series [3] stood at 7.7%.

On to `COc1ccc2sc(C(=O)N(C)CCc3ccccc3)cc2c1`, for which, in series [3], the inhibition stood at 32.9%.

Regarding `COc1ccc2sc(C(=O)Nc3ccccc3)cc2c1`, the inhibition in series [3] stood at 0.54%. Still for that read-out and setting: the result for `COc1ccc2sc(C(=O)N(C)Cc3ccc(F)cc3)cc2c1` reads 28.7%; that for `COc1ccc2sc(C(=O)N(C)Cc3ccccn3)cc2c1`, 34.6%; that for `COc1ccc2sc(C(=O)NCCO)cc2c1`, 0%.

For the compound `COc1ccc2sc(C(=O)N(C)CCn3ccnc3)cc2c1`, the inhibition in series [3] was determined as 9.4%. Regarding `CCOC(=O)[C@H](C)NC(=O)c1cc2cc(OC)ccc2s1`, in series [3], the inhibition was 0%. The same measure, in the same setting: the result for `COc1ccc2sc(C(=O)N3CCCCC3)cc2c1` reads 0%.

Take `COc1ccc2sc(C(=O)NCc3ccccc3)cc2c1`: the IC50 in series [2] was found to be 0.084 µM. Besides, the inhibition in series [3] was 59.4%. Turning to `COc1ccc2sc(C(=O)N[C@@H](C)C(=O)O)cc2c1`, the inhibition in series [3] was 0%. The same measure, in the same setting: the result for `C=CCNC(=O)c1cc2cc(OC)ccc2s1` reads 37%. On the same count and under the same terms, the result for `COC(=O)[C@@H](NC(=O)c1cc2cc(OC)ccc2s1)C(C)C` reads 18.8%; that for `COc1ccc2sc(C(=O)N(C)Cc3cccc(C)c3)cc2c1`, 25.9%; that for `COc1ccc2sc(C(=O)N(C)Cc3ccccc3F)cc2c1`, 43.2%.
